Results on 4 compounds are retold here after PMC9890663 (RSC Advances, 2023).

In brackets after ≈: the same amount, converted by molar mass. Several values for one entry are separate records, joined by “and”; a condition that tells them apart may be missing. Equal entries are not always repeated. Where two headings read alike, the source gives them in different places.

One data set deals with MRC-5 cells. Put plainly: Antiproliferative activity, MTT assay. The format is cell-based, human. In general terms: Formazan colour is commonly taken as a measure of viable cells.
The subject of data set [1] is C. albicans ATCC 10231. Description: Inhibition of hyphae formation on Spider medium. Particulars: 0.5 × MIC, vs DMSO control. It is filed as cell-based, Candida albicans.
The subject of another data set is P. aeruginosa PAO1. Put plainly: MIC, broth microdilution. It is filed as cell-based. Particulars: Pseudomonas aeruginosa, PAO1, 24 h. For orientation: Broth dilution looks for growth in wells or tubes with falling amounts of substance.
Data set [2] relates to C. albicans ATCC 10231. Put plainly: MIC, broth microdilution. It is filed as cell-based. Particulars: Candida albicans, ATCC10231, 24 h. Put shortly:
(§1)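 Broth microdilution. S. aureus ATCC 25923 followed CLSI M07-A8 at 5 × 10^5 cfu mL−1; Candida strains followed EUCAST yeast method v7.3.1 at 1 × 10^5 cfu mL−1. Test compound from a 50 mg mL−1 DMSO stock was tested from 500 μg mL−1 downward, with final DMSO <1% v/v. MIC was the lowest concentration inhibiting growth after 24 h at 37 °C, read on a plate reader.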

The subject of the next data set is S. aureus ATCC 25923. Description: MIC, broth microdilution. It is filed as cell-based. The settings on record: Staphylococcus aureus, ATCC25923, 24 h. Put shortly:
as §1

For data set [3], the system named is calf thymus DNA (ct-DNA). Particulars: DNA intercalator; cited from earlier work.
Data set [4] relates to C. albicans ATCC 10231. Put plainly: Biofilm formation assay, crystal violet staining. The format is cell-based, Candida albicans. Particulars: MIC of the complexes applied. The procedure, abridged:
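Candida albicans ATCC 10231 biofilm assay, starting inoculum 1 × 10^6 cfu mL−1. Test compound was applied as two-fold serial dilutions from 3.5 down to 0.05 μg mL−1, then incubated 48 h at 37 °C. Adherent biomass was stained with crystal violet and read at 590.0 nm. The assay was repeated three times.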

Data set [5] relates to Chromobacterium violaceum CV026. Put plainly: Anti-quorum sensing disc assay, violacein production. Particulars: 100 μg per disc. The format is cell-based. Put shortly: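 Agar-overlay disc assay. Inocula were grown overnight in LB at 30 °C and 180 rpm, with antibiotic for CV026. 50.0 μL of culture was seeded into 0.3% semi-solid LB agar and overlaid on LB plates. CV026 received N-hexanoyl-L-homoserine lactone (final 5.0 μM); S. marcescens ATCC 27117 received no autoinducer. Compound was placed on sterile discs and plates incubated overnight at 30 °C. Pigment inhibition was scored as white halo width (mm), distinct from growth-clearance zones.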

The target in data set [6] is bovine serum albumin (BSA) (Bos taurus, UniProt P02769). Description: BSA fluorescence emission quenching. It is filed as binding. The procedure, abridged:
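Tryptophan fluorescence quenching of 5 μM BSA in PBS pH 7.4, titrated with test compound (DMSO stock) up to 130 μM. Excitation was 290.0 nm and spectra were recorded at 295.0–500.0 nm, with quenching monitored at 365.0 nm. Ksv came from a Stern–Volmer plot, and Kq from Ksv with τ0 of 10^-8 s. KA and binding-site number n came from a log(F0−F)/F vs log[complex] plot.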

The test system of data set [7] is calf thymus DNA (ct-DNA). Put plainly: Competitive EthBr-ct-DNA fluorescence emission study. The format is binding. Put shortly:
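Ethidium bromide displacement on calf thymus DNA in PBS pH 7.4, with ct-DNA quantified by A260 (ε 6.6 × 10^3 M−1 cm−1). [DNA]/[EthBr] was held at 10 while test compound (10 mM DMSO stock) was increased. Excitation was 545.0 nm, emission 550.0–750.0 nm. Ksv and Kq (τ0 10^-8 s) came from the Stern–Volmer equation; KA and n from a log(F0−F)/F vs log[complex] plot.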

The subject of a further data set is C. albicans. Particulars: cited from earlier work.

Chain of bovine serum albumin (BSA) (P02769 25-607): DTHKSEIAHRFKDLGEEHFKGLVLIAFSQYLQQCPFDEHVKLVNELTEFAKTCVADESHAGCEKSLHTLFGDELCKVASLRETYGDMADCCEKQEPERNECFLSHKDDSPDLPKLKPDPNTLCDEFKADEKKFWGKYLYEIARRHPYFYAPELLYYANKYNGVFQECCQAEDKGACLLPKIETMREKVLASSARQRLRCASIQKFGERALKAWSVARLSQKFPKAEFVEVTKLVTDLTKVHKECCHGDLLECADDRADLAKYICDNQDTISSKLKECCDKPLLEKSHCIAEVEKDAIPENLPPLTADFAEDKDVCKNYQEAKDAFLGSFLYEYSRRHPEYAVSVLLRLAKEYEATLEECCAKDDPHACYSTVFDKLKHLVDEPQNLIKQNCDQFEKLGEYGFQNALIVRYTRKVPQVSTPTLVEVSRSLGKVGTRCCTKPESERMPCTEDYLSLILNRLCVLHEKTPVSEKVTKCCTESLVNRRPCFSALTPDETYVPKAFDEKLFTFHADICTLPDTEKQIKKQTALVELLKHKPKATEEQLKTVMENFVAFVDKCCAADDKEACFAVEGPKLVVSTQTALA

What is called IC50 is the midpoint of a concentration-inhibition curve. Usually MIC stands for the lowest concentration found to suppress growth. `COC(=O)c1cnc(-c2cnccn2)cc1C(=O)OC` [py-2pz, dimethyl 6-(pyrazine-2-yl)pyridine-3,4-dicarboxylate] showed an IC50 in the data set on MRC-5 cells (Homo sapiens, MRC5, 48 h, MRC-5, 48 h treatment) of 120 µg/mL (≈ 439 µM). The “C. albicans hyphae formation” value in the data set on C. albicans ATCC 10231 [1] was “did not show a potency to inhibit C. albicans filamentous growth”. The MIC in the data set with P. aeruginosa PAO1 was > 1830 µM and > 500 µg/mL; against C. albicans ATCC 10231 [2] it was > 1830 µM and > 500 µg/mL; in the data set with S. aureus ATCC 25923 it was > 1830 µM and > 500 µg/mL.

Consider `C[n+]1c2ccccc2c(-c2c3ccccc3[n+](C)c3ccccc23)c2ccccc21` [lucigenin], for which the Hypochromism in the data set with calf thymus DNA (ct-DNA) [3] is 50%.

Consider {[Ag(NO3)(py-2pz)]·0.5H2O}n [Complex 4], for which the “fold less toxic against MRC-5 than AgSD” value in the data set with MRC-5 cells is reported as 1.7 fold. The “percentage of the formed C. albicans biofilms” value with C. albicans ATCC 10231 [4] worked out at 62%. Also, in data set [5], the “clear zones of inhibition (antibacterial effect)” value was determined as 5 mm. Moreover, the Hypochromism amounted to 60.5% in [6] (BSA fluorescence at 365.0 nm) and 15.4% in the data set with calf thymus DNA (ct-DNA) [7] (EthBr-ct-DNA fluorescence). In addition, the K sv entry in data set [6] (Stern-Volmer constant, BSA 5 μM, PBS pH 7.4) is “(2.10 ± 0.02) × 10^4 M^−1”; in the data set on calf thymus DNA (ct-DNA) [7] (Stern-Volmer constant, EthBr-ct-DNA, PBS pH 7.4), “(1.14 ± 0.01) × 10^3 M^−1”. The “K A” value turned out to be 21500 M⁻¹ in data set [6] (binding constant, BSA) and 2000 M⁻¹ with calf thymus DNA (ct-DNA) [7] (binding constant, ct-DNA). For the same compound, the K q in [6] (quenching rate constant, BSA) was determined as 2.1e+12 M⁻¹ s⁻¹; in the data set on calf thymus DNA (ct-DNA) [7] (quenching constant, EthBr-ct-DNA), 1.14e+11 M⁻¹ s⁻¹.

For the compound [CuCl2(py-2metz)]n, the MIC in the data set with C. albicans was 31.25 µg/mL.
